# Assay outcomes from PubChem BioAssay.
# PGC1a acetyl inh = PGC1a acetylation modulation, inhibitor mode; U2OS PGC1a acetylation, AlphaScreen anti-acetyl-lysine; with virally co-expressed GCN5 acetyltransferase; inhibition, % at 15.6 µM; 0.17% of 350,000 active; AID 651687;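 active = every replicate shows inhibition of at least 40%; inconclusive = mean inhibition at least 40% but some replicate below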;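 note: 0% = neutral control wells and 100% = positive control wells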
# DENV2 CPE rescue = protects cells from dengue virus 2 cytopathic effect; DENV2-infected cells, cytopathic effect rescue, plate reader; AID 651640; CPE inhibition, % at 9.99 µM; 1.7% of 350,000 active; in the data active = CPE inhibition above about 20%, passing the limit was not always enough; inconclusive = no clear call, values can overlap the other calls; tested in BHK-21 cells;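 note: 0% = median of neutral control wells and 100% = median of positive control wells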
# SIRT5 block = inhibitors of human sirtuin-5 desuccinylase | Q9NXA8 | Purified SirT5, succinyl-peptide AMC, trypsin-coupled fluorescence | inhibition, % at 15 µM | 1.1% of 330,000 active | AID 652115; in the data active = inhibition above about 15%; inconclusive = no clear call, values can overlap the other calls
# Target sequence (Q9NXA8 whole entry, looked up): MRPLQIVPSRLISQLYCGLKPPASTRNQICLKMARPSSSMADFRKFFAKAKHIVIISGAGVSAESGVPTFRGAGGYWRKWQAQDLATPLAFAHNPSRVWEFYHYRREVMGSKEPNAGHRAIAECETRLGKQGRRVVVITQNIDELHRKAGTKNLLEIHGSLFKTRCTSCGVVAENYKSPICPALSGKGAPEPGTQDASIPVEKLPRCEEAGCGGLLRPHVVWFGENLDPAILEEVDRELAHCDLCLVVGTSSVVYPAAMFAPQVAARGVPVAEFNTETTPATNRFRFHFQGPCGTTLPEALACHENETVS
# S100A4 inh HTS = blocks human S100A4 binding to myosin IIA peptide. P26447. S100A4/TAMRA-MyoIIA peptide fluorescence polarization. inhibition, % at 10.7 µM. 0.14% of 360,000 active. AID 652163;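 active = mean inhibition of at least 70% across replicates, with every replicate also reaching that level; inconclusive = mean inhibition reaches 70% but some replicates fall short; inactive = mean inhibition below 70%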
# Target sequence (P26447 whole entry, looked up): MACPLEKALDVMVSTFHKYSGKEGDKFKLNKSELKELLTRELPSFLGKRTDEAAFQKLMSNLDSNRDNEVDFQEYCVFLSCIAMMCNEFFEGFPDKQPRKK
#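 incubation = readout 5 min after mixing, signal stable up to 60 min | system = S100A4 monomer protein | buffer or medium = HEPES pH 7.2 with CaCl2, KCl, NaCl, DTT, Triton | benchmarks = neutral control DMSO, positive control TFP | also added = fluorescent myosin IIA peptide, 5 nM | compound dosing = one concentration per compound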
# Statin myotox sup = suppression of simvastatin myotoxicity; C2C12 myotubes + simvastatin, ATP luminescence, 48 h; scaled: DMSO 0, geranylgeraniol control 100; rescue of ATP level, % at 7.49 µM; AID 602340; 0.78% of 330,000 active;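 active = mean ATP rescue above about 67%, or every replicate alone reaching that limit, limit read from the data, passing the limit was not always enough; inconclusive = no clear call, values can overlap the other calls; inactive = mean under the limit and some replicate under it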;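 note: myotubes were challenged with 10 µM simvastatin during compound exposure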
# An asterisk follows results filed as active; ? = inconclusive; nt = not tested or not shown; ! = repeats disagree. This is a sample that favours compounds with a hit; in the whole collection about 2.9% have one here.
SMILES,PGC1a acetyl inh,DENV2 CPE rescue,SIRT5 block,S100A4 inh HTS,Statin myotox sup
O=C(CCS(=O)(=O)c1ccccc1)Nc1ncc([N+](=O)[O-])s1,-4,1,1,-3,75*
C[C@H](CO)N1C[C@H](C)[C@@H](CN(C)S(=O)(=O)c2ccc(F)cc2)Oc2ccc(N(C)C)cc2CC1=O,0,2,1,16,15
CCOC(=O)c1sc(/N=C/N(C)C)nc1C,3,40*,nt,20,nt
C[C@@H]1CN([C@H](C)CO)C(=O)Cc2cc(NC(=O)Cc3cn(C)c4ccccc34)ccc2O[C@H]1CN(C)Cc1ccc(C(F)(F)F)cc1,-14,33*,0,-7,?
OC[C@H]1[C@@H]2c3ccccc3NC[C@@H]2N1Cc1ccccc1Cl,7,33*,5,-2,28
O=S(=O)(c1ccc(S(=O)(=O)N(Cc2ccco2)Cc2ccccc2Cl)cc1)N1CCCC1,10,nt,nt,nt,94*
O=C(C[C@@H]1C=C[C@@H](NC(=O)c2ccncc2)[C@H](CO)O1)Nc1ccccc1,5,35*,-1,5,nt
O=C1c2ccccc2C(=O)N1CCc1nc2ccccc2c(=O)n1CCCn1ccnc1,35,nt,nt,nt,95*
C[C@H](CO)N1C[C@H](C)[C@@H](CN(C)CC2CCCCC2)Oc2ccc(NS(=O)(=O)c3ccc(Cl)cc3)cc2CC1=O,-10,8,18*,10,123*
O=S(=O)(Nc1cccc(-n2cnnn2)c1)c1cccc(Cl)c1,nt,59*,3,19,nt
C[C@H]1C=C(C(=O)N2CCN(Cc3ccc4c(c3)OCO4)CC2)O[C@@H](OCCCCO)C1,-2,-2,-2,1,nt
C[C@H](CO)N1C[C@H](C)[C@@H](CN(C)Cc2ccc(F)cc2)Oc2ncc(C#CCN(C)C)cc2C1=O,9,21*,-2,13,28
C[C@@H]1CN([C@H](C)CO)S(=O)(=O)c2ccc(/C=C/c3ccccc3)cc2O[C@H]1CN(C)C(=O)Nc1cc(F)ccc1F,-1,19,23*,-17,-92
CNC[C@@H]1Oc2c(NS(=O)(=O)c3cn(C)cn3)cccc2C(=O)N([C@H](C)CO)C[C@H]1C,25,2,3,-2,31
C[C@H](CO)N1C[C@H](C)[C@H](CN(C)C(=O)CCCN(C)C)OCCCC[C@H](C)Oc2ccc(NS(=O)(=O)c3ccc(Cl)cc3)cc2C1=O,-8,41*,-6,1,nt
COc1ccc(-c2cnc3c(c2)C(=O)N([C@H](C)CO)C[C@H](C)[C@H](CN(C)C(=O)NC2CCCCC2)O3)cc1,-6,?,-5,-2,16
CC1CCCN(CCCOc2ccc(Br)cc2Cl)C1 (centres undefined),-8,34*,-3,0,nt
COc1ccc(S(=O)(=O)Nc2ccc3c(c2)CC(=O)N([C@H](C)CO)C[C@@H](C)[C@@H](CN(C)C)O3)cc1,-8,-3,-1,0,-9
O=C(Cc1cccs1)NCCc1ccc(F)cc1,11,-2,-2,-3,-3
COc1cccc(NC(=O)N(C)C[C@@H]2Oc3ncc(C4=CCCCC4)cc3C(=O)N([C@@H](C)CO)C[C@H]2C)c1,-5,3,3,-7,27
N#C[C@@H]1[C@H](c2ccccc2C2=CCCC2)[C@H](CO)N1C(=O)C1CC1,-4,22*,3,-4,nt
O=C(Nc1ccc(F)cc1)Nc1ccc(Cl)cn1,nt,nt,nt,nt,27
CN1C(=O)c2cc(NC(=O)c3ccc(F)cc3)ccc2OC[C@H]2O[C@H](CC(=O)NCC3CC3)CC[C@@H]21,1,-9,3,5,-14
CN1CCN(C(=O)C[C@@H]2CC[C@H]3[C@H](COc4ccc(NC(=O)C5CC5)cc4C(=O)N3C)O2)CC1,5,-2,-2,-24,-20
Cc1noc(C)c1NC(=O)Nc1ccc2c(c1)CC(=O)N([C@H](C)CO)C[C@H](C)[C@H](CN(C)C(=O)Nc1cccc3ccccc13)O2,-7,63*,0,-7,13
SMILES,PGC1a acetyl inh,DENV2 CPE rescue,SIRT5 block,S100A4 inh HTS,Statin myotox sup
CC(c1nc2ccccc2c(=O)[nH]1)N1CCOCC1 (centres undefined),4,-5,0,-5,0
COCC(=O)N1CC[C@@H]2[C@H](CO)Nc3ccc(-c4cccc(C#N)c4)cc3[C@@H]21,7,44*,-1,1,-7
Cc1cc(NS(=O)(=O)c2ccc(Cl)cc2)nn1CC(=O)NCc1ccco1,-7,nt,nt,nt,98*
O=C(CSc1nc2ccccc2c(=O)n1CC1CCCO1)NCC1CCCO1 (centres undefined),1,nt,0,0,-2
Cc1noc(C)c1NC(=O)Nc1ccc2c(c1)CC(=O)N([C@@H](C)CO)C[C@@H](C)[C@@H](CN(C)S(=O)(=O)c1cccs1)O2,-3,36*,5,-2,-10
C[C@H](O)C#Cc1cnc2c(c1)C(=O)N([C@@H](C)CO)C[C@H](C)[C@H](CN(C)Cc1cccc(F)c1)O2,-2,1,-1,-2,2
c1ccc(CCC2Cc3ccccc3N2)cc1 (centres undefined),5,-5,15*,-40,12
CCCCCCCNC(=O)C1(CC2CC(c3ccccc3)=NO2)CCN(C(=O)c2ccccc2)CC1 (centres undefined),-4,24*,3,-2,11
COc1ccc(S(=O)(=O)Nc2ccc3c(c2)C(=O)N([C@@H](C)CO)C[C@@H](C)[C@@H](CN(C)C(=O)Nc2ccccc2)OCCCC[C@@H](C)O3)cc1,-10,-3,nt,nt,nt
CC(C)(C(=O)N1CCC1(C)C(=O)Nc1ccccc1Br)c1ccccc1 (centres undefined),-7,25*,4,-5,7
Cc1c(C)n(C)c2ccc(C(=O)NCCN3CCOCC3)cc12,nt,8,34*,-12,-13
COc1ccc2c3c([nH]c2c1)[C@@H](CO)N(Cc1ccccc1)CC31CN(S(=O)(=O)c2ccc(C)cc2)C1,-5,20*,0,-5,nt
CO[C@H]1CN(C)C(=O)c2cc(NC(=O)c3nc4ccccc4s3)ccc2OC[C@@H](C)N(Cc2cccnc2)C[C@@H]1C,2,7,nt,2,12
COc1cccc(CN(C)C[C@@H]2OCc3ccccc3-c3c(n(C)c4ccccc34)C(=O)N([C@H](C)CO)C[C@H]2C)c1,-17,12,29*,-8,nt
C[C@@H]1CN([C@H](C)CO)C(=O)c2cc(NC(=O)Cc3cn(C)c4ccccc34)ccc2O[C@H]1CN(C)Cc1ccc(C(=O)Nc2ccccc2N)cc1,8,2,nt,-37,50
COCC(=O)N1C[C@H]2CON(C)[C@H]2C[C@H]1c1cccc(-c2ccccc2)c1,3,34*,2,0,10
CCCNS(=O)(=O)c1ccc(OCC(=O)OC)cc1,-3,nt,nt,nt,130*
COc1ccccc1NC(=O)N1CC(=O)N2[C@H](CO)[C@@H](c3ccc(-c4ccc(F)cc4)cc3)[C@@H]2C1,-33,-8,4,25,nt
CCS(=O)(=O)N1CC2(C1)[C@@H](c1ccccc1)[C@H](CO)N2Cc1ccc(F)cc1,-4,35*,16*,-10,nt
O=C(C[C@H]1CC[C@H](NC(=O)C2CCOCC2)[C@H](CO)O1)NCc1ccncc1,3,-6,-2,5,nt
Nc1[nH]c(C(=O)c2ccccc2)c(-c2ccc(Cl)c(F)c2)c1C(=O)c1c[nH]c2ccccc12,nt,3,-3,42,nt
